The test system of assay [1] is Staphylococcus aureus. Put plainly: Antibacterial activity against Staphylococcus aureus RN4220 overexpressing MsrA macrolide efflux protein after 24 hrs. As to conditions: RN4220, 24 h. It counts as functional. Summed up: (§1)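 Strains grown on nutrient agar for 24 h at 37 °C before testing. Broth microdilution MIC used an inoculum of 5 × 10⁵ CFU, prepared in normal saline (9 g/L) against a 0.5 McFarland standard. Plates were incubated at 37 °C, then MTT (5 mg/mL methanolic stock) was added for 20 min. Growth was scored by colour change.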

In the next assay the test system is Mycolicibacterium phlei. Kind of assay: Antimycobacterial activity against Mycobacterium phlei ATCC 11758 after 72 hrs by MTT assay. It counts as functional. As to conditions: ATCC 11758, 72 h. A digest of the protocol:
(§2)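 Mycobacterium strains were subcultured on Columbia agar with 7% defibrinated horse blood at 37 °C for 72 h before assay. The inoculum was 5 × 10⁵ CFU in normal saline (9 g/L), set against a 0.5 McFarland standard. Microtiter plates were incubated at 37 °C. MIC was read after adding MTT (5 mg/mL methanolic stock) for 20 min, with growth shown by colour change.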
In general terms: Tetrazolium dyes change colour on reduction, which living cells bring about.

Assay [2] has as its system Mycolicibacterium smegmatis. Kind of assay: Antimycobacterial activity against Mycobacterium smegmatis ATCC 14468 after 72 hrs by MTT assay. To be noted: ATCC 14468, 72 h. Format: functional. Summed up:
(§3)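 Mycobacteria were grown on Columbia agar with 7% defibrinated horse blood, subcultured, and incubated 72 h at 37 °C before the assay. Broth microdilution MIC used an inoculum of 5 × 10⁵ CFU in normal saline, set against a 0.5 McFarland standard. Plates were incubated at 37 °C, then MTT (5 mg/mL methanolic stock) was added for 20 min. Growth was read by colour change.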

Assay [3] has as its system Mycolicibacterium fortuitum. Kind of assay: Antimycobacterial activity against Mycobacterium fortuitum ATCC 6841 after 72 hrs by MTT assay. It counts as functional. To be noted: ATCC 6841, 72 h. A digest of the protocol: as §2
Assay [4] deals with Mycolicibacterium smegmatis. Put plainly: Antimycobacterial activity against Mycobacterium smegmatis MC2 2700 expressing Mycobacterium tuberculosis fatty acid synthase 1 gene after 72 hrs by MTT assay. It counts as functional. To be noted: MC2 2700, 72 h. A digest of the protocol: as §3
In assay [5] the test system is Pseudomonas aeruginosa. Put plainly: […] activity against Pseudomonas aeruginosa K1119 after 24 hrs. Format: functional. To be noted: K1119, 24 h. A digest of the protocol: as §1
The test system of assay [6] is Pseudomonas aeruginosa. Put plainly: […] activity against Pseudomonas aeruginosa K767 after 24 hrs. As to conditions: K767, 24 h. It counts as functional. Summed up: as §1
Assay [7] concerns Staphylococcus aureus. Kind of assay: Antibacterial activity against Staphylococcus aureus SA-1199B overexpressing NorA MDR efflux pump after 24 hrs. It counts as functional. A digest of the protocol: as §1
In assay [8] the test system is Staphylococcus aureus. Kind of assay: Antibacterial activity against Staphylococcus aureus ATCC 25923 after 24 hrs. It counts as functional. As to conditions: ATCC 25923, 24 h. Summed up: as §1
Assay [9] has as its system Staphylococcus aureus. Put plainly: Antibacterial activity against Staphylococcus aureus XU212 overexpressing TetK tetracycline efflux pump after 24 hrs. Format: functional. As to conditions: XU212, 24 h. Summed up: as §1
Assay [10] has as its system Salmonella typhimurium. Put plainly: […] activity against Salmonella enterica serovar Typhimurium L10 after 24 hrs. Format: functional, Salmonella enterica subsp. enterica serovar Typhimurium. As to conditions: L10, 24 h. Summed up: (§4)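 The microdilution inoculum was 5 × 10⁵ CFU in normal saline (9 g/L), matched to a 0.5 McFarland standard. Plates were incubated at 37 °C. MTT (5 mg/mL methanolic stock) was added for 20 min, and colour change indicated growth for the MIC readout.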

Assay [11] concerns Staphylococcus aureus. Kind of assay: Antibacterial activity against Staphylococcus aureus EMRSA-15 after 24 hrs. It counts as functional. To be noted: EMRSA-15, 24 h. Summed up: as §1
For assay [12], the system named is Staphylococcus aureus. Kind of assay: Antibacterial activity against Staphylococcus aureus EMRSA-16 after 24 hrs. To be noted: EMRSA-16, 24 h. It counts as functional. A digest of the protocol:
as §1

Assay [13] has as its system Salmonella typhimurium. Kind of assay: […] activity against Salmonella enterica serovar Typhimurium L354 after 24 hrs. It counts as functional, Salmonella enterica subsp. enterica serovar Typhimurium. To be noted: L354, 24 h. A digest of the protocol: as §4

In brackets after ≈: the same amount, converted by molar mass. Bounds are passed on as bounds.

In the case of `CC[C@H]1OC(=O)[C@H](C)[C@@H](O[C@H]2C[C@@](C)(OC)[C@@H](O)[C@H](C)O2)[C@H](C)[C@@H](O[C@@H]2O[C@H](C)C[C@H](N(C)C)[C@H]2O)[C@](C)(O)C[C@@H](C)C(=O)[C@H](C)[C@@H](O)[C@]1(C)O` [ERYTHROMYCIN], in the assay on Staphylococcus aureus [1], it took 349 µM to inhibit growth (MIC).

In the case of `CC[C@@H](CO)NCCN[C@@H](CC)CO` [ETHAMBUTOL], the minimum inhibitory concentration (MIC) (in the assay on Mycolicibacterium phlei; in assay [2]; in assay [3]; in assay [4]) was 2.4 µM (≈ 0.49 µg/mL) throughout.

For the compound `NNC(=O)c1ccncc1` [ISONIAZID], the MIC (as a rule, the lowest concentration that inhibits growth of the organism) in the assay with Mycolicibacterium phlei is 14.6 µM (≈ 2 µg/mL); in assay [2], 14.6 µM (≈ 2 µg/mL); in [3], 29.2 µM (≈ 4 µg/mL); in [4] it was 14.6 µM (≈ 2 µg/mL).

On to `CCn1cc(C(=O)O)c(=O)c2cc(F)c(N3CCNCC3)cc21` [NORFLOXACIN], for which the MIC worked out at 6.2 µM (≈ 1.98 µg/mL) against Pseudomonas aeruginosa [5], 6.2 µM (≈ 1.98 µg/mL) against Pseudomonas aeruginosa [6], 100 µM with Staphylococcus aureus [7] and 3.1 µM in the assay with Staphylococcus aureus [8].

`CC[C@H](C)C(=O)c1c(O)cc(O)cc1OC/C=C(\C)CCC=C(C)C` [OLYMPICIN A]: the MIC was 2.9 µM against Staphylococcus aureus [9]; > 1000 µM against Salmonella typhimurium [10]; 11.6 µM (≈ 4.02 µg/mL) against Mycolicibacterium phlei; 2.9 µM with Staphylococcus aureus [1]; 1.45 µM against Staphylococcus aureus [11]; > 1000 µM in the assay with Pseudomonas aeruginosa [5]. The MIC was 2.9 µM against Staphylococcus aureus [12]; > 1000 µM in the assay with Pseudomonas aeruginosa [6]; 2.9 µM against Staphylococcus aureus [7]; > 1000 µM in the assay with Salmonella typhimurium [13]; 11.6 µM (≈ 4.02 µg/mL) in assay [2]; 23.2 µM (≈ 8.04 µg/mL) in assay [3]. In addition, the values for the minimal inhibitory concentration (MIC) (in assay [4]; against Staphylococcus aureus [8]) were 11.6 µM (≈ 4.02 µg/mL) and 2.9 µM, respectively.

Turning to `CC[C@H](C)C(=O)c1c(O)cc(O)cc1OC/C=C(\C)C/C=C/C(C)(C)O` [OLYMPICIN B], the MIC against Staphylococcus aureus [9], with Staphylococcus aureus [1], in the assay with Staphylococcus aureus [11], against Staphylococcus aureus [12], against Staphylococcus aureus [7] and against Staphylococcus aureus [8] was 64 µg/mL each time.

On to `C=C(C)C(O)CC/C(C)=C/COc1cc(O)cc(O)c1C(=O)C(C)CC` (stereo unspecified) [OLYMPICIN C], for which the minimal inhibitory concentration (MIC) in the assay on Staphylococcus aureus [9], in the assay on Staphylococcus aureus [1], in the assay on Staphylococcus aureus [11], against Staphylococcus aureus [12], against Staphylococcus aureus [7] and against Staphylococcus aureus [8] was 64 µg/mL throughout.

Turning to `C=C(C)C(CC/C(C)=C/COc1cc(O)cc(O)c1C(=O)C(C)CC)OO` (stereo unspecified) [OLYMPICIN D], the MIC in the assay with Staphylococcus aureus [9], in the assay with Staphylococcus aureus [1], with Staphylococcus aureus [11], against Staphylococcus aureus [12], in the assay with Staphylococcus aureus [7] and in the assay on Staphylococcus aureus [8] was 64 µg/mL each time.

Consider `CCC(C)C(=O)c1c(O)cc(O)cc1OC/C=C(\C)CCC1OC1(C)C` (stereo unspecified) [OLYMPICIN E], for which the MIC against Staphylococcus aureus [9], with Staphylococcus aureus [1], in the assay with Staphylococcus aureus [11], against Staphylococcus aureus [12], with Staphylococcus aureus [7] and against Staphylococcus aureus [8] was 64 µg/mL each time.

As to `Cc1onc(-c2ccccc2)c1C(=O)N[C@@H]1C(=O)N2[C@@H]1SC(C)(C)[C@@H]2C(=O)O` [OXACILLIN], the results for the MIC against Staphylococcus aureus [11] and in the assay on Staphylococcus aureus [12] were 79 µM and 1280 µM, respectively.

`CN(C)[C@@H]1C(O)=C(C(N)=O)C(=O)[C@@]2(O)C(O)=C3C(=O)c4c(O)cccc4[C@@](C)(O)[C@H]3C[C@@H]12` [TETRACYCLINE]: the minimal inhibitory concentration (MIC) in the assay with Staphylococcus aureus [9] was 288 µM; against Salmonella typhimurium [10] it was 2.3 µM (≈ 1.02 µg/mL); with Salmonella typhimurium [13] it was 2.3 µM (≈ 1.02 µg/mL).

The values are drawn from ChEMBL document CHEMBL2021901, “Antibacterial acylphloroglucinols from Hypericum olympicum” (2012).
